Columns and labels:
[1] = target: T1, Serine/threonine-protein kinase Nek2 (Homo sapiens, UniProt P51955); experiment: Inhibition of NEK2 (unknown origin)
T1 sequence (P51955 whole entry): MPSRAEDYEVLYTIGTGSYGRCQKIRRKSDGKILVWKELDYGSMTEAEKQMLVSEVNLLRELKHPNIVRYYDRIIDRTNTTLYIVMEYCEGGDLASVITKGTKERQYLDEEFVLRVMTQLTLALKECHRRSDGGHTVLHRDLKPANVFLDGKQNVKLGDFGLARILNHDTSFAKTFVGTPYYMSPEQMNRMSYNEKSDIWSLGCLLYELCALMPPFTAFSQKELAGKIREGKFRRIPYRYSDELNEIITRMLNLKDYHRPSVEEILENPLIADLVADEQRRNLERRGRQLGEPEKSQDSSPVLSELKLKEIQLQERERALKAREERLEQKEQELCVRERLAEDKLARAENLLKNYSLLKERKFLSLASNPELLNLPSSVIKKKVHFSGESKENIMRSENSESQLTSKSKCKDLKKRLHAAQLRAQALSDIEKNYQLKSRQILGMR

[2] = target: Serine/threonine-protein kinase N1 (Homo sapiens, UniProt Q16512); experiment: Inhibition of PRK1 (unknown origin)
[3] = target: Hepatocyte growth factor receptor (Homo sapiens, UniProt P08581); experiment: Inhibition of wild type MET (unknown origin)
[4] = target: Serine/threonine-protein kinase Nek6 (Homo sapiens, UniProt Q9HC98); experiment: Inhibition of NEK6 (unknown origin)
[5] = target: Dual specificity mitogen-activated protein kinase kinase 1 (Homo sapiens, UniProt Q02750); experiment: Inhibition of wild type MEK1 (unknown origin)
[6] = target: RAC-alpha serine/threonine-protein kinase (Homo sapiens, UniProt P31749); experiment: Inhibition of AKT1 (unknown origin)
[7] = target: Serine/threonine-protein kinase PLK1 (Homo sapiens, UniProt P53350); experiment: Inhibition of PLK1 (unknown origin)
[8] = target: T2, Tyrosine-protein kinase receptor UFO (Homo sapiens, UniProt P30530); experiment: Inhibition of AXL (unknown origin)
T2 sequence (P30530 whole entry): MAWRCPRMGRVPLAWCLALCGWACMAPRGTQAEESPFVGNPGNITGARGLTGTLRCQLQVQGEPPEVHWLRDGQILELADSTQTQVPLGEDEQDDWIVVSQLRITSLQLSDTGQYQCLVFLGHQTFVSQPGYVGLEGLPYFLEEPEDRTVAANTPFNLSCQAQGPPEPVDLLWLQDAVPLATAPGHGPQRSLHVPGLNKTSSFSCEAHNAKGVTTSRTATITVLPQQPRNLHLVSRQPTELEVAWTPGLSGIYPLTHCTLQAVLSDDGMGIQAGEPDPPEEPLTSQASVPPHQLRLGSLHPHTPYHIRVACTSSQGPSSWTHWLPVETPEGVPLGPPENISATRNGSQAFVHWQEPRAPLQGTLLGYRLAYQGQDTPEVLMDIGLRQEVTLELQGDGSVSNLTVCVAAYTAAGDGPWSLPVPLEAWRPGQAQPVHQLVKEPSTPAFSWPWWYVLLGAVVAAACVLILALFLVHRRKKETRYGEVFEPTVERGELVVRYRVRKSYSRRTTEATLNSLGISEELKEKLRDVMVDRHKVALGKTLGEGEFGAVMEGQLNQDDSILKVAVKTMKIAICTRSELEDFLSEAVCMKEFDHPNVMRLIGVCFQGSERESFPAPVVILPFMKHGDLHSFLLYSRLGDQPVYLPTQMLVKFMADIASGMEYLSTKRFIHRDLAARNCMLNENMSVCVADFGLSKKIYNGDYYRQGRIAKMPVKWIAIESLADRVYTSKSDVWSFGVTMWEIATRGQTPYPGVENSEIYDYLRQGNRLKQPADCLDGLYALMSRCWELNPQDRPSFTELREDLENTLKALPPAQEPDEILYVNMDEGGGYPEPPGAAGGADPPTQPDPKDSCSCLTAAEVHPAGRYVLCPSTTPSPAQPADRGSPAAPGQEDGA

[9] = target: Vascular endothelial growth factor receptor 2 (Homo sapiens, UniProt P35968); experiment: Inhibition of VEGFR2 (unknown origin)
[10] = target: Proto-oncogene tyrosine-protein kinase Src (Homo sapiens, UniProt P12931); experiment: Inhibition of SRC (unknown origin)
[11] = target: ALK tyrosine kinase receptor (Homo sapiens, UniProt Q9UM73); experiment: Inhibition of ALK (unknown origin)
[12] = target: Focal adhesion kinase 1 (Homo sapiens, UniProt Q05397); experiment: Inhibition of FAK (unknown origin)
[13] = target: Serine/threonine-protein kinase pim-1 (Homo sapiens, UniProt P11309); experiment: Inhibition of PIM1 (unknown origin)
[14] = target: Aurora kinase B (Homo sapiens, UniProt Q96GD4); experiment: Inhibition of aurora-B (unknown origin)
[15] = target: T3, NUAK family SNF1-like kinase 1 (Homo sapiens, UniProt O60285); experiment: Inhibition of ARK5 (unknown origin)
T3 sequence (O60285 whole entry): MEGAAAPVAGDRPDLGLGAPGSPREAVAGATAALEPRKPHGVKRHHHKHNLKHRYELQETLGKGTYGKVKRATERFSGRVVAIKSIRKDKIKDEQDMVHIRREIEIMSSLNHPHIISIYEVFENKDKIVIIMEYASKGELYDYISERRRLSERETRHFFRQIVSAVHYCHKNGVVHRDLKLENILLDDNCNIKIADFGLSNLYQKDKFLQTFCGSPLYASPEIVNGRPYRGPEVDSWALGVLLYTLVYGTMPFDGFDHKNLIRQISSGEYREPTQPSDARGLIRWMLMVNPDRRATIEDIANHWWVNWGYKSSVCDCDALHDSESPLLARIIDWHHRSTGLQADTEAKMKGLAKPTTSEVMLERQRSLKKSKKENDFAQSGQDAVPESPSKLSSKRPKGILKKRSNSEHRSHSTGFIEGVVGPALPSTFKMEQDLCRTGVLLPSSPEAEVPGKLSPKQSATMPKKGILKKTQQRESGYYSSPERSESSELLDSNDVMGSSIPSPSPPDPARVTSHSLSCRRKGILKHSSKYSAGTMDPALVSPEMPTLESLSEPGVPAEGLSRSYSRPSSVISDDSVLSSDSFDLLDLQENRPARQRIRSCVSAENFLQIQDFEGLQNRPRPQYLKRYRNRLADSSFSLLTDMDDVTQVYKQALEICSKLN

[16] = target: Insulin-like growth factor 1 receptor (Homo sapiens, UniProt P08069); experiment: Inhibition of IGF1R (unknown origin)
[17] = test system: Raji; experiment: Antiproliferative activity against human Raji cells assessed as growth inhibition at 25 uM after 72 hrs; format: functional; conditions: read-out: GI
Procedure, shortened: (§1)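 RAJI and U-937 cells from ATCC, grown in RPMI 1640 with 10% heat-inactivated fetal calf serum and 1% antibiotic–antimycotic at 37 °C, humid 5% CO2. Treated 72 h; DMSO-treated cells as negative control; proliferation measured by a previously described method.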

[18] = target: Histone deacetylase 8 (Homo sapiens, UniProt Q9BY41); experiment: Inhibition of recombinant HDAC8 (unknown origin) using Fluor-de-Lys-HDAC8 as substrate by fluorescence assay
[19] = test system: PBMC; experiment: Cytotoxicity against PBMC (unknown origin) assessed as growth inhibition after 48 hrs; format: cell-based
Procedure, shortened: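 PBMCs isolated by a prior method, cultured in RPMI 1640 with 10% heat-inactivated FCS and 1% antibiotic–antimycotic at 37 °C, 5% CO2. Viability read after 48 h treatment, against DMSO-treated controls.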

[20] = target: Histone deacetylase 3 (Homo sapiens, UniProt O15379); experiment: Inhibition of recombinant HDAC3 (unknown origin) using Fluor-de-Lys-SIRT1 as substrate by fluorescence assay
[21] = Antiproliferative activity against human U937 cells assessed as growth inhibition at 25 uM after 72 hrs; format: functional; conditions: U-937, 72 h, read-out: GI; procedure, shortened: as §1
[22] = target: Histone deacetylase 2 (Homo sapiens, UniProt Q92769); experiment: Inhibition of recombinant HDAC2 (unknown origin) using Fluor-de-Lys-SIRT1 as substrate by fluorescence assay
[23] = target: Histone deacetylase; experiment: Inhibition of HDAC in human K562 cell extract using Fluor-de-Lys deacetylase as substrate preincubated for 45 mins measured after 15 mins by fluorescence assay; format: protein assay
[24] = target: Histone deacetylase 11 (Homo sapiens, UniProt Q96DB2); experiment: Inhibition of recombinant HDAC11 (unknown origin) using Fluor-de-Lys-SIRT1 as substrate by fluorescence assay
[25] = target: Histone deacetylase 1 (Homo sapiens, UniProt Q13547); experiment: Inhibition of recombinant HDAC1 (unknown origin) using Fluor-de-Lys-SIRT1 as substrate by fluorescence assay
[26] = target: Polyamine deacetylase HDAC10 (Homo sapiens, UniProt Q969S8); experiment: Inhibition of recombinant HDAC10 (unknown origin) using Fluor-de-Lys-SIRT1 as substrate by fluorescence assay
[27] = target: Protein deacetylase HDAC6 (Homo sapiens, UniProt Q9UBN7); experiment: Inhibition of recombinant HDAC6 (unknown origin) using Fluor-de-Lys-SIRT1 as substrate by fluorescence assay
[28] = Antiproliferative activity against human U937 cells assessed as growth inhibition at 5 uM after 72 hrs; format: functional; conditions: U-937, 72 h, read-out: GI; procedure, shortened: as §1
[29] = test system: Raji; experiment: Antiproliferative activity against human Raji cells assessed as growth inhibition at 5 uM after 72 hrs; format: functional; conditions: read-out: GI; procedure, shortened: as §1

Sequence of Serine/threonine-protein kinase N1 (Q16512 whole entry): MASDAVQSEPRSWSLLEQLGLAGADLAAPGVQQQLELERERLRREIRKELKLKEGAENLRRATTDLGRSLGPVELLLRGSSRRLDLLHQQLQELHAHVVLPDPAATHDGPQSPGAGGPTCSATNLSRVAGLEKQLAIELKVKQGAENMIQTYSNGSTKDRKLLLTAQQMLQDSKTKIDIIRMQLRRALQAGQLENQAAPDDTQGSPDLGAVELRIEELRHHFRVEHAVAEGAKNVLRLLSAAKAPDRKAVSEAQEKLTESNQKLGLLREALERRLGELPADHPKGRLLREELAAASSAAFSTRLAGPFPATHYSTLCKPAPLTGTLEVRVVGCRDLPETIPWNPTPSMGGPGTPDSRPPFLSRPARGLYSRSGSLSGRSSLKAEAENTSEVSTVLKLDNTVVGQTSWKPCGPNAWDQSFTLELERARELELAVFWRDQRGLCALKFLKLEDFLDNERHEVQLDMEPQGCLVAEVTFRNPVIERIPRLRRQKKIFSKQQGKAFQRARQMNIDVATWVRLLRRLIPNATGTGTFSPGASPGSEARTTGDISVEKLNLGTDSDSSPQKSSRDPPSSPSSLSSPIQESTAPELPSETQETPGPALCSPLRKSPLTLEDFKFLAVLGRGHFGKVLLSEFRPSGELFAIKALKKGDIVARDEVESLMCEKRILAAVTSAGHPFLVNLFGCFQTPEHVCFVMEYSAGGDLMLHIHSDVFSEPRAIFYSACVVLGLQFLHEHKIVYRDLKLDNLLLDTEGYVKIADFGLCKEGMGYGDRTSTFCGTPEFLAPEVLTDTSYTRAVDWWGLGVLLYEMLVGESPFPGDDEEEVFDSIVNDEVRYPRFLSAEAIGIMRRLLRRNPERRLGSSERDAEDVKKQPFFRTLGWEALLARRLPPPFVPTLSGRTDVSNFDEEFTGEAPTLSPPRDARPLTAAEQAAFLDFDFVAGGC
Sequence of Serine/threonine-protein kinase pim-1 (P11309 whole entry): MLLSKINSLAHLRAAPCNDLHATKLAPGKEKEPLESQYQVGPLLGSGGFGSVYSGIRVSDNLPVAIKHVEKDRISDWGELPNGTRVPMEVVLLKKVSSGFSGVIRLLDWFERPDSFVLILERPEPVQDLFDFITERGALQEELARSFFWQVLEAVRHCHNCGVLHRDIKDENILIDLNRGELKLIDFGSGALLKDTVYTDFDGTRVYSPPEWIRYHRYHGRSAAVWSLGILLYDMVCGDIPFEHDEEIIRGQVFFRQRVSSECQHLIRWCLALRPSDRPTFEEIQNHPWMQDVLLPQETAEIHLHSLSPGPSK
Sequence of Vascular endothelial growth factor receptor 2 (P35968 whole entry): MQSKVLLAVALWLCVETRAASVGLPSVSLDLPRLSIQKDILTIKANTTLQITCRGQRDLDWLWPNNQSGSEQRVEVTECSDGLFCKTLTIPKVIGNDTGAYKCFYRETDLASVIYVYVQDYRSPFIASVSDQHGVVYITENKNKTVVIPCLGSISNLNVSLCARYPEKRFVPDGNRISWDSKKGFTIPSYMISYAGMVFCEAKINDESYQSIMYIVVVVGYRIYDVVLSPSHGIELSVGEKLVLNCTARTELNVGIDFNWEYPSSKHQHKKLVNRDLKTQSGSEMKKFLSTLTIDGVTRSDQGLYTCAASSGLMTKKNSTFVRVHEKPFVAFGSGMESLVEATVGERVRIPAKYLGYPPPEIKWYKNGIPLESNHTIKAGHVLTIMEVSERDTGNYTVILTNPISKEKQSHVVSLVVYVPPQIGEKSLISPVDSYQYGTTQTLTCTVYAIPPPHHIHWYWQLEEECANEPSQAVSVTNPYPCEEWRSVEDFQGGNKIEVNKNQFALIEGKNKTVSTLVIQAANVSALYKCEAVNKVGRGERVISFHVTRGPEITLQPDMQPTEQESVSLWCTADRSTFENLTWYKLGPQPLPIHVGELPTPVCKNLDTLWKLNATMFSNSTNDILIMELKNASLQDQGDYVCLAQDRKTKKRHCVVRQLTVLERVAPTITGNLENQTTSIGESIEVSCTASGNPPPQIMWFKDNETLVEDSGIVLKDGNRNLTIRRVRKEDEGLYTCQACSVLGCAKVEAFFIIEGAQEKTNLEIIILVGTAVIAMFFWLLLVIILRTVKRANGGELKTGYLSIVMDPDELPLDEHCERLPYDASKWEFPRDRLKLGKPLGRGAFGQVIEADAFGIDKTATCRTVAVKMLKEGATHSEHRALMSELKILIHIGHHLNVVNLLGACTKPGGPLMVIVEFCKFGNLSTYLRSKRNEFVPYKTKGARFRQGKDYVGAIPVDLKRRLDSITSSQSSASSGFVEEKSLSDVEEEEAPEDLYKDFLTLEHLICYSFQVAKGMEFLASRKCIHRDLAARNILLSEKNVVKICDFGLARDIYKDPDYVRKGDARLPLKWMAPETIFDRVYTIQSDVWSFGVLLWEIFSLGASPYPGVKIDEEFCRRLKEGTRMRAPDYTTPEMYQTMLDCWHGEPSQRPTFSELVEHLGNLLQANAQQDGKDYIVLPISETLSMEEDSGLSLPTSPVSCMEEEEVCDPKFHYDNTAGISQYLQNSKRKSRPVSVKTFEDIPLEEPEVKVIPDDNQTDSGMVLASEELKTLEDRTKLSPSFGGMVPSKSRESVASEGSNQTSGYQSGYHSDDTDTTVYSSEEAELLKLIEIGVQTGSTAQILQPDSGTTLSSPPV
Sequence of ALK tyrosine kinase receptor (Q9UM73 whole entry): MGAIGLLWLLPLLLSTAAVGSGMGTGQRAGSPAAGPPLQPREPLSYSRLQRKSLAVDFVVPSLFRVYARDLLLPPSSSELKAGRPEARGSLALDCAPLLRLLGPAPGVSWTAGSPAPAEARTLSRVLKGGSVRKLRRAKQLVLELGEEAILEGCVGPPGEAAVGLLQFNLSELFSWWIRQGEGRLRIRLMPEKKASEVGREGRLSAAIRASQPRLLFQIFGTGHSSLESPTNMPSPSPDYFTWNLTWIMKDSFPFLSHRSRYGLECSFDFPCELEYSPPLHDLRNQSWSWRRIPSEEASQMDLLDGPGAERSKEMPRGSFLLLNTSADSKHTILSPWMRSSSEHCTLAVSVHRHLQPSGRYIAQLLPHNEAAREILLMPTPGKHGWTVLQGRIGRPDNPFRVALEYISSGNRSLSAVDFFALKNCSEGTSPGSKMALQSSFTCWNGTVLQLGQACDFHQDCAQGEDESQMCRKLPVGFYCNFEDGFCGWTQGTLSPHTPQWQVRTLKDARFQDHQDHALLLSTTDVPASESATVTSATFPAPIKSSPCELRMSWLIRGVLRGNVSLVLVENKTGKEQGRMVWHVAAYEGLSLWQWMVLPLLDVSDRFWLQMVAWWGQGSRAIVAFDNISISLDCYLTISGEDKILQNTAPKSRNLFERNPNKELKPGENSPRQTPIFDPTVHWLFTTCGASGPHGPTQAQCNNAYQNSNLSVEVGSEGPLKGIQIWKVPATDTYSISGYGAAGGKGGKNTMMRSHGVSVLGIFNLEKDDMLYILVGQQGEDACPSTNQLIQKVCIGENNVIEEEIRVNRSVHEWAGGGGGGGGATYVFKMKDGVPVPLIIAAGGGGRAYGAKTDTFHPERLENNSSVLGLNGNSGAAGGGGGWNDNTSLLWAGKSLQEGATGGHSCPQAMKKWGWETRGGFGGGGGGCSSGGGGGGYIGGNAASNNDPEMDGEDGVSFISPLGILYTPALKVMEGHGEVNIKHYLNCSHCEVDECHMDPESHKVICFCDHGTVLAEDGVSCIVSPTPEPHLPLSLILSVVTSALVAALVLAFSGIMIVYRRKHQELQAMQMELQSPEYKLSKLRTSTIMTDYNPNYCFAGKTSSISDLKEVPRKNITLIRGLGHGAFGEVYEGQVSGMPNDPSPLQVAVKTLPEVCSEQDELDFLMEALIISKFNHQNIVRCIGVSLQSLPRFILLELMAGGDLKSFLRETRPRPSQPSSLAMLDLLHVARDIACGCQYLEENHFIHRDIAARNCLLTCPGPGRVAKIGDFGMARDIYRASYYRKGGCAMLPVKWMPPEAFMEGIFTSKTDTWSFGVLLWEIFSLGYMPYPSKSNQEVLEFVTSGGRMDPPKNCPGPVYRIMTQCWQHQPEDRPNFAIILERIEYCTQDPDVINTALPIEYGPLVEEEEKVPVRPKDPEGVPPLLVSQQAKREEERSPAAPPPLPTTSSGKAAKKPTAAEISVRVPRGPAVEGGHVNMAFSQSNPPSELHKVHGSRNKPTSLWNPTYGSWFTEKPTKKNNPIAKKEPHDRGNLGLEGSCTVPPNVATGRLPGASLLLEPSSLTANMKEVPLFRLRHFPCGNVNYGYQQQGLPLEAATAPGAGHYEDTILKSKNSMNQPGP
Sequence of RAC-alpha serine/threonine-protein kinase (P31749 whole entry): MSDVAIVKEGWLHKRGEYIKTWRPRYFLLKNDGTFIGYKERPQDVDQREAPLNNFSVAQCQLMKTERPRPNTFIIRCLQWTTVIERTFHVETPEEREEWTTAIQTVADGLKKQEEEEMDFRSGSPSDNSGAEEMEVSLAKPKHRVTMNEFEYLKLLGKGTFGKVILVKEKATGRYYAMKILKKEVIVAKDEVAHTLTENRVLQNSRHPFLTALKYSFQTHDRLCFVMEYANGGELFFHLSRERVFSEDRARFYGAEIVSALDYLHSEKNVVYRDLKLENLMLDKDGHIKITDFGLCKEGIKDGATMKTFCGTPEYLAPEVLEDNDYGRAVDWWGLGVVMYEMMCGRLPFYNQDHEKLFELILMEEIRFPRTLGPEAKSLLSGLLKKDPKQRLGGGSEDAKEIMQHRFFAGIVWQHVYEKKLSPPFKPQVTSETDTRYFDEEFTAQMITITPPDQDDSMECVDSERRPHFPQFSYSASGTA
Sequence of Aurora kinase B (Q96GD4 whole entry): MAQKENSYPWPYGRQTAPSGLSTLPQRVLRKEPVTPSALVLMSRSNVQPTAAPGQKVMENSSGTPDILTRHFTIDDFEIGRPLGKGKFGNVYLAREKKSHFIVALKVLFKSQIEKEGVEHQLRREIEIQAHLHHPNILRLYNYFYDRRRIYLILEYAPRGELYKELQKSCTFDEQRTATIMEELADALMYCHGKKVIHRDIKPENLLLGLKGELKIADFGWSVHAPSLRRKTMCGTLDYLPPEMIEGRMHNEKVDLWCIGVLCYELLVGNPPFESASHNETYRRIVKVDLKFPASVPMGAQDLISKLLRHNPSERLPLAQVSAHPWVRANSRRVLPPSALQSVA

SMILES	IC50 [1] [µM]	IC50 [2] [µM]	IC50 [3] [µM]	IC50 [4] [µM]	IC50 [5] [µM]	IC50 [6] [µM]	IC50 [7] [µM]	IC50 [8] [µM]	IC50 [9] [µM]	IC50 [10] [µM]	IC50 [11] [µM]	IC50 [12] [µM]	IC50 [13] [µM]	IC50 [14] [µM]	IC50 [15] [µM]	IC50 [16] [µM]	IC50 [18] [µM]	Activity [19]	IC50 [20] [µM]	IC50 [22] [µM]	further results
COCc1c(C)c(O)c(O)c(O)c1C=O	> 30	> 30	> 30	> 30	> 30	> 30	> 30	11	> 30	20	9.33	20.6	> 30	20.6	> 30	3.5					
Cc1c(O)c(O)c(O)c2c1COC2=O	6.55	18.6	8.63	13.6	> 100	23.2	11.8	2.46	5.96	3.56	5.02	7.52	21.3	8.69	10	0.56					
Cc1c(O)c(O)c(O)c(C=O)c1-c1cc2c(C=O)c(C)c(O)c(O)c2o1	3.78	9	1.12	1.85	> 30	4.07	6.31	0.22	0.39	0.49	0.25	0.8	4.44	7.29	3.77	0.15	2.1	Non-toxic	6.9	9.1	inhibition of growth at 25 µM [17]: 55%; inhibition of growth at 25 µM [21]: 30%; IC50 [23]: 14.2 µM; IC50 [24]: 12.9 µM; IC50 [25]: 8.8 µM; IC50 [26]: 8.1 µM; IC50 [27]: 6.5 µM
Cc1c(O)c(O)c2c(c1C=O)[C@@H]1O[C@H](O2)c2c(C)c(O)c(O)c(O)c2C1=O (racemic)	1.83	4.48	0.58	0.52	> 30	2.15	3.18	0.16	0.32	0.37	0.18	0.42	3.1	2.51	2.51	0.07	1.6	Non-toxic	12.4	10	inhibition of growth at 5 µM [28]: 32%; inhibition of growth at 5 µM [29]: 50%; IC50 [23]: 9.8 µM; IC50 [24]: 11.7 µM; IC50 [25]: 8.6 µM; IC50 [26]: 8.4 µM; IC50 [27]: 4.6 µM
COC1OC(=O)c2c(O)c(O)c(O)c(C)c21 (racemic)	11.8	> 30	9.65	> 30	> 30	> 30	> 30	6.39	26.4	12.6	9.76	16.3	> 30	22.6	29.8	2.04					
O=c1c(O)c(-c2ccc(O)c(O)c2)oc2cc(O)cc(O)c12 [QUERCETIN]	5.73	5.8	0.58	4.23	> 10	5.39		0.96		0.12	3.32	1.2		0.91	5.09	0.3					

From ChEMBL document CHEMBL3102702, “Protein kinase and HDAC inhibitors from the endophytic fungus Epicoccum nigrum” (J Nat Prod, 2014)
